Results reported in PubChem BioAssay.
Calls of active or inactive are those of the source.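 How the source made its calls, unless noted: active means NADPH fluorescence slope more negative than the mean of all samples by about 3 SD, 99.7% confidence; inactive means the rest.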

Assays:
[1] = inhibitors of TNFa-induced NFkB p65 translocation, primary screen, imaging, HUVEC, MLSMR starter and 10KST1 sets (AID 438;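 active means inhibition above 20% together with a positive visual image hit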;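 further: compound added about 3h40 before a 20 min TNFalpha stimulation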;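 on inhibition: signal is the nuclear over cytoplasmic p65 intensity ratio per well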); details: HUVEC TNFa-induced p65 nuclear translocation; cell count: measured here: nuclei count (cytotoxicity indicator), at 2.08 µM; inhibition: at 2 µM, stronger effect = higher value, 0% TNFa-plus-vehicle, 100% no-TNFa wells
[2] = reduction of polyQ htt aggregates in cells – imaging, exon1htt(103Q)mCFP cells, high-content imaging, primary screen (AID 483;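 active means visual image review flags a hit and inhibition of aggregation exceeds 20%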;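 further: compound exposure lasted 3 days before fixation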;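 on nuclei count: percent of the per-plate median nuclei count of sample wells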); details: exon1htt(103Q)mCFP cell line, aggregate imaging, at 2 µM; inhibition of aggregation: stronger effect = higher value; nuclei count: measured here: cell count, toxicity
[3] = endothelial E-selectin expression blockers – imaging, HUVEC, immunofluorescence, MLSMR starter and 10KST1 sets, primary screen (AID 487;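 active means visually confirmed hit in the image check and inhibition above 20%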;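 on inhibition: signal is fraction of cell area covered by stained E-selectin grains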;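 on nuclei count: 100% = median nuclei count of all wells on the same plate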); details: HUVEC TNFalpha-induced E-selectin immunofluorescence imaging, at 2 µM; inhibition: stronger effect = higher value; nuclei count: measured here: cell number, toxicity
[4] = target: Voltage-gated potassium channel subunit beta-2 (Rattus norvegicus) (UniProt P62483); test: inhibitors of rat Kvbeta2 reductase activity – biochemical, NADPH fluorescence, primary screen (AID 622;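 active means fluorescence slope higher than the sample average by over 3 SD, cut at about -0.22 in these data, passing the limit was not always enough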;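 further: slope of raw intensity against log time taken from 70 to 1610 s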); details: recombinant KvBeta, 4-cyanobenzaldehyde reduction, at 10 µM, stronger effect = higher value
Voltage-gated potassium channel subunit beta-2 (Rattus norvegicus), sequence (P62483 whole entry, looked up): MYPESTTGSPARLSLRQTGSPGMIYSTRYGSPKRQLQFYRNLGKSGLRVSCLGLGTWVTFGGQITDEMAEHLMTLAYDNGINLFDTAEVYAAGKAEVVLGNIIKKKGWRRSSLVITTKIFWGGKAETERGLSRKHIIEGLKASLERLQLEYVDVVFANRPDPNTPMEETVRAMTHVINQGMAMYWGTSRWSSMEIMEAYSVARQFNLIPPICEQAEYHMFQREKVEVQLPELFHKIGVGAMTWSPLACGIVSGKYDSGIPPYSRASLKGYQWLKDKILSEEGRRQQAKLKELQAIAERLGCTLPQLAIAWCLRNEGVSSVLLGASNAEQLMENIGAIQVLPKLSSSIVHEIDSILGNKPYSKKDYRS

[5] = target: Voltage-gated potassium channel subunit beta-2 (Rattus norvegicus) (UniProt P62483); test: enhancers of rat Kvbeta2 NADPH turnover – biochemical, NADPH fluorescence, primary screen (AID 623); details: Recombinant KvBeta, NADPH fluorescence decrease slope, 10 min; at 10 µM; stronger effect = lower value;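 further: fluorescence intensity change per second fitted from 20 to 320 s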
[6] = target: Muscarinic acetylcholine receptor M4 (Homo sapiens) (UniProt P08173); test: M4-linked GIRK flux change, two-sided – cell-based, HEK293 M4/GIRK, thallium flux, BTC-AM, M4 allosteric agonist project, primary screen (AID 625;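 active means fluorescence slope after compound addition differing from the mean of all tested samples at 99.7% confidence, mostly higher but some lower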;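 further: thallium influx through GIRK channels coupled to M4 in HEK293 cells with BTC-AM dye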); details: at 10 µM, actives lie on both sides
Muscarinic acetylcholine receptor M4 (Homo sapiens), sequence (P08173 whole entry, looked up): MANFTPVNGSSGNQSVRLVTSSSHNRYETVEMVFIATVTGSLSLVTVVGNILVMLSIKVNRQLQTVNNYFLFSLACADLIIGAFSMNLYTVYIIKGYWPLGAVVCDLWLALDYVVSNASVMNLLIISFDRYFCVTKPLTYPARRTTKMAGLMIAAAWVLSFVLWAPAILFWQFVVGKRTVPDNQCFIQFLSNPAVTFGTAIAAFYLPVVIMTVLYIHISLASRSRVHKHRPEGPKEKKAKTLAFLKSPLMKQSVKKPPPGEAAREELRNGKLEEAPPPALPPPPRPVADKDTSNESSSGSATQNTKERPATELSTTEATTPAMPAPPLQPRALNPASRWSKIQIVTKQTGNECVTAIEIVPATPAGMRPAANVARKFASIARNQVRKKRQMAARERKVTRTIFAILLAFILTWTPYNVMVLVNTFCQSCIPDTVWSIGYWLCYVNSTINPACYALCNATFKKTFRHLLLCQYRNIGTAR
Method in brief: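 Assay system: HEK293 cells with M4 receptor and GIRK channels / Controls: carbachol and DMSO controls / Schedule: 1 h dye loading, 2 min kinetic read / Technique: kinetic fluorescence with BTC-AM dye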

[7] = blockers of RIG-like receptor reporter activation – cell-based, Sendai virus stimulus, luciferase, 10K MLSCN set, TLR/RLR signaling modifier project, primary screen (AID 602276;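 active means inhibition at or above 50% at 10 µM; inactive means inhibition below 50%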;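 further: firefly luciferase from ISG56 promoter only with Renilla not read in this screen; 0% = Sendai virus plus DMSO and 100% = medium plus DMSO without virus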); details: HEK293 RL24 IRF3 luciferase reporter, at 10 µM, stronger effect = higher value
[8] = TLR3 IRF3 reporter activation blockers – cell-based, poly I:C stimulus, luciferase, 10K MLSCN set, primary screen (AID 602277;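 active means inhibition of the reporter signal at or above 50%; inactive means inhibition below 50%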); details: HEK293-TLR3 RL24 IRF3 luciferase reporter, at 10 µM, stronger effect = higher value

Row | SMILES | cell count [1] | inhibition [1] | inhibition of aggregation [2] | nuclei count [2] [%] | inhibition [3] | nuclei count [3] [%] | fluorescence slope [4] | NADPH fluorescence slope [5] | fluorescence slope [6] | inhibition [7] | inhibition [8]
1 | CCn1cc(C2=NOC(C(=O)Nc3cc(C)nn3-c3ccccc3)C2)c(C)n1 (stereo not drawn) | 542 | -3.4% (inactive) | 11.1% (inactive) | 93.2 | -52.6% (inactive) | 84.5 | -0.448 (inactive) | 9.7e-06 (inactive) | 0.00533 (inactive) | -1.87% (inactive) | 98.7% (active)
2 | Cc1ccccc1-c1nc2ccccc2c(=O)n1C1CCS(=O)(=O)C1 (stereo not drawn) | 368 | 3.8% (inactive) | -7.2% (inactive) | 110 | -4.7% (inactive) | 102 | -0.614 (inactive) | 9.6e-06 (inactive) | 0.00582 (inactive) | 21% (inactive) | 31% (inactive)
3 | COCc1[nH]nc2c1C(C1C=CCCC1)C(C#N)=C(N)O2 (stereo not drawn) | 463 | 5.7% (inactive) | -1.8% (inactive) | 110 | -76.2% (inactive) | 120 | -0.464 (inactive) | -6.2e-05 (inactive) | 0.00521 (inactive) | 16.7% (inactive) | 31.6% (inactive)
4 | COc1cccc(NC(=O)CN2CCN(c3ccccc3F)CC2)c1 | 275 | -7.3% (inactive) | 19.4% (inactive) | 90.1 | 11.9% (inactive) | 86.8 | -0.526 (inactive) | 0.000174 (inactive) | 0.00586 (inactive) | 17.2% (inactive) | 10.2% (inactive)
5 | Cn1c(=O)cc(SCC(=O)NCC2CCCO2)c2ccc(Cl)cc21 (stereo not drawn) | 467 | -11.6% (inactive) | 3.4% (inactive) | 107 | 26.9% (inactive) | 93.8 | -0.549 (inactive) | -3.4e-05 (inactive) | 0.00522 (inactive) | 10.3% (inactive) | 9.81% (inactive)
6 | CC(C)=CCCC(C)NC(=O)NC1CCCCC1 (stereo not drawn) | 227 | -9.6% (inactive) | -23.2% (inactive) | 91.1 | -50.8% (inactive) | 87 | -0.546 (inactive) | -2.7e-05 (inactive) | 0.00495 (inactive) | -0.0287% (inactive) | -0.553% (inactive)
7 | CCOc1ccc(NC(=O)CN(C)S(=O)(=O)c2cccs2)cc1 | 650 | -12% (inactive) | -4.9% (inactive) | 104 | -22.6% (inactive) | 113 | -0.587 (inactive) | -3.3e-05 (inactive) | 0.00617 (inactive) | -60.5% (inactive) | -62.8% (inactive)
8 | CC1(C)CC(=O)c2cc(OCC(=O)N3CCN(c4ccccc4F)CC3)ccc2O1 | 550 | -19.1% (inactive) | -3.9% (inactive) | 94.6 | -101% (inactive) | 118 | -0.288 (inactive) | -5.4e-06 (inactive) | 0.00419 (inactive) | 19.9% (inactive) | 0.776% (inactive)
9 | COC(=O)c1ccc(COc2ncnc3c(Cl)cc(Cl)cc23)o1 | 406 | -5% (inactive) | 25.5% (inactive) | 74.4 | 59.9% (inactive) | 78.8 | -0.433 (inactive) | -0.000426 (inactive) | 0.00494 (inactive) | 2.59% (inactive) | 1.58% (inactive)
10 | Cc1ccsc1C1C2=C(CCCC2=O)Nc2ncnn21 (stereo not drawn) | 266 | -3.8% (inactive) | 15.5% (inactive) | 86.7 | -2.9% (inactive) | 101 | -0.523 (inactive) | -0.000154 (inactive) | 0.00358 (inactive) | 12.8% (inactive) | 16.1% (inactive)
11 | Cc1nnc(SCC(=O)Nc2ccc3c(c2)OCCO3)n1CC1CCCO1 (stereo not drawn) | 662 | -5% (inactive) | -0.8% (inactive) | 105 | -39.4% (inactive) | 114 | -0.341 (inactive) | -5.6e-05 (inactive) | 0.00537 (inactive) | 14.8% (inactive) | 7.29% (inactive)
12 | Cc1cccc2cc(C(c3nnnn3C(C)(C)C)N3CCN(C(=O)c4ccco4)CC3)c(=O)[nH]c12 (stereo not drawn) | 283 | -1.9% (inactive) | -6.7% (inactive) | 96.1 | -29.9% (inactive) | 88.4 | -0.439 (inactive) | -5.7e-05 (inactive) | 0.00557 (inactive) | 13.4% (inactive) | 16% (inactive)
13 | CCc1nc(N[C@@H](Cc2c[nH]c3ccccc23)C(=O)O)c2oc3ccccc3c2n1 | 570 | -0.4% (inactive) | -19.4% (inactive) | 101 | -59.6% (inactive) | 98.6 | -0.4 (inactive) | 4.2e-05 (inactive) | 0.00556 (inactive) | 10.8% (inactive) | 9.74% (inactive)
14 | CCCCNC(=O)Nc1ccnn1C1CCCCC1 | 909 | -7.5% (inactive) | -8.6% (inactive) | 100 | -34.1% (inactive) | 105 | -0.56 (inactive) | -1.6e-05 (inactive) | 0.0186 (active) | 17% (inactive) | 18.1% (inactive)
15 | CCCC(C)C(=O)Nc1ccc(C(N)=O)cc1 (stereo not drawn) | 668 | 0.5% (inactive) | 1% (inactive) | 110 | 22.4% (inactive) | 87 | -0.272 (inactive) | -3.2e-05 (inactive) | 0.00544 (inactive) | 11.2% (inactive) | 13.5% (inactive)
16 | O=C(NCc1ccco1)c1cc2c(s1)CSC2 | 473 | -4.3% (inactive) | 3.2% (inactive) | 105 | -31.1% (inactive) | 118 | -0.544 (inactive) | 1.9e-05 (inactive) | 0.00557 (inactive) | 9.74% (inactive) | 12.5% (inactive)
17 | CCNc1nc(N2CCCCC2)nc(-n2nnc(C(=O)OCC)c2C)n1 | 550 | -5.3% (inactive) | 1.6% (inactive) | 92.5 | 27.7% (inactive) | 66.8 | -0.613 (inactive) | -6.3e-05 (inactive) | 0.00368 (inactive) | -2.26% (inactive) | 4.91% (inactive)
18 | CCN1C(=O)OC2(CCCCC2)C1(C)O (stereo not drawn) | 429 | 0% (inactive) | -3.6% (inactive) | 114 | 9.3% (inactive) | 106 | -0.566 (inactive) | 2.7e-05 (inactive) | 0.00575 (inactive) | 4.15% (inactive) | 8.64% (inactive)
19 | N=c1sc2ccccc2n1-c1ccccc1 | 402 | 10.9% (inactive) | 14.5% (inactive) | 96.6 | -469% (inactive) | 114 | -0.583 (inactive) | -1.3e-05 (inactive) | 0.00638 (inactive) | 15.3% (inactive) | 14.4% (inactive)
20 | CCSc1ncc(C#N)c(=O)[nH]1 | 381 | 3.5% (inactive) | -21.7% (inactive) | 89.7 | -53.9% (inactive) | 102 | -0.517 (inactive) | -0.000177 (inactive) | 0.00385 (inactive) | 2.6% (inactive) | 6.42% (inactive)
21 | Cn1c(=O)[nH]c(=O)c2[nH]c(CN3CCN(C(=O)c4ccco4)CC3)nc21 | 418 | -2.3% (inactive) | -1.2% (inactive) | 124 | -5.3% (inactive) | 131 | -0.54 (inactive) | -1.3e-05 (inactive) | 0.00483 (inactive) | 1.74% (inactive) | 11% (inactive)
22 | CN(C(=O)c1c(Cl)nc2sccn12)C1CCCCC1 | 456 | 9.8% (inactive) | -13.5% (inactive) | 104 | -498% (inactive) | 162 | -0.464 (inactive) | -5.9e-05 (inactive) | 0.00592 (inactive) | 10.8% (inactive) | 6.58% (inactive)
23 | Cc1cc(C)n2nc3nc(N4CCCCC4)nc(-c4ccco4)c3c2n1 | 315 | -2.2% (inactive) | -24.4% (inactive) | 105 | -260% (inactive) | 86.7 | -0.433 (inactive) | 1e-05 (inactive) | 0.00465 (inactive) | 12.6% (inactive) | 2.12% (inactive)
24 | CCC(Sc1nc2n[nH]c(C)c2c(=N)n1-c1cc(Cl)ccc1C)C(=O)N1CCOCC1 (stereo not drawn) | 338 | -2.1% (inactive) | 11.8% (inactive) | 97.6 | -273% (inactive) | 108 | -0.593 (inactive) | -1.6e-05 (inactive) | 0.00508 (inactive) | -6.83% (inactive) | 10% (inactive)
25 | COc1cc(-c2nc(-c3cccc(C(F)(F)F)c3)no2)cc(OC)c1OC | 413 | 5.3% (inactive) | 3.5% (inactive) | 102 | -78.2% (inactive) | 109 | -0.554 (inactive) | -5.5e-05 (inactive) | 0.00715 (inactive) | 3.75% (inactive) | -10.8% (inactive)
26 | COc1ccc(OC)c(S(=O)(=O)Nc2ccccc2C(=O)O)c1 | 702 | -4.4% (inactive) | 0% (inactive) | 100 | 35.6% (inactive) | 85.9 | -0.569 (inactive) | 1.5e-05 (inactive) | 0.0048 (inactive) | 23.8% (inactive) | 18.9% (inactive)
27 | CCCc1nc2ccccc2c(=O)n1NC(=O)c1c(O)c2cccc3c2n(c1=O)CCC3 | 554 | -15.1% (inactive) | -12.2% (inactive) | 92 | -150% (inactive) | 120 | -0.391 (inactive) | -0.000105 (inactive) | 0.00863 (inactive) | 7.44% (inactive) | 6.93% (inactive)
28 | Cc1c(Br)c(C(F)(F)F)nn1CC(=O)NCCN1CCOCC1 | 412 | 1.6% (inactive) | 0.2% (inactive) | 86.5 | -39.7% (inactive) | 114 | -0.553 (inactive) | -5.2e-05 (inactive) | 0.00496 (inactive) | 1.54% (inactive) | 21.8% (inactive)
